Measurements collected from several papers.
Each line is one published result; the experiments were not run side by side.
Cell line: MCF7
Observed: cell growth or viability

With CC(=O)N[C@H]1[C@@H](O[C@@H]2O[C@H](C[C@@H](O)[C@H]3O[C@@H](n4ccc(=O)[nH]c4=O)[C@H](O)[C@@H]3O)[C@H](O)[C@H](O)[C@H]2NC(=O)/C=C/CCCCCCCCCC(C)C)O[C@H](CO)[C@@H](O)[C@@H]1O the IC50 was 0.52 µM (WST-1).
For COc1c(C)c2c(c(O)c1C/C=C(\C)CCC(=O)O)C(=O)OC2, the IC50 was 0.741 µM.
O=C(NCc1ccc(Cl)cc1)c1cn(Cc2ccc(Cl)cc2)c2ccc(Oc3ccccc3)cc2c1=O gave an IC50 of 481 µM (MTT; 24 h).
N.N.[Cl][Pt][Cl] gave an IC50 of 46.1 µM (MTT).
CC[C@@]1(O)C(=O)OCc2c1cc1n(c2=O)Cc2cc3ccccc3nc2-1 has an IC50 of 0.067 µM (SRB; 48 h).
With Fc1ccc2c(-c3nc(Cc4ccccc4)cs3)nn(Cc3ccc(Cl)cc3Cl)c2c1 the IC50 was 32.9 µM (48 h).
For O=C(NCc1ccc(C(F)(F)F)cc1)c1cn(Cc2ccc(Cl)cc2)c2ccc(Oc3ccccc3)cc2c1=O, the IC50 was 109 µM (MTT; 48 h).
CC[C@H](C)[C@@H]([C@@H](CC(=O)N1CCC[C@H]1[C@H](OC)[C@@H](C)C(=O)N[C@H](C)[C@@H](O)c1ccccc1)OC)N(C)C(=O)[C@@H](NC(=O)[C@@H](NC)C(C)C)C(C)C gave an IC50 of 0.0106 µM (CCK-8).
Cc1ccc(CNC(=O)c2cn(Cc3ccc(Cl)cc3)c3ccc(Oc4ccccc4)cc3c2=O)cc1 has an IC50 of over 500 µM (MTT; 24 h).
The IC50 of CC(=O)c1c(C)c2cnc(Nc3ccc(C4CCN(CCS(C)(=O)=O)CC4)cn3)nc2n(C2CCCC2)c1=O is reported as 0.143 µM (ATP luminescence; 72 h).
The IC50 of N.N.[Cl][Pt][Cl] is reported as 61.6 µM (MTT; 72 h).
For O=C(NCc1ccc(F)cc1)c1cn(Cc2ccc(F)cc2)c2ccc(Oc3ccccc3)cc2c1=O, the IC50 was 327 µM (MTT; 48 h).
N.N.[Cl][Pt][Cl] has an IC50 of 9.9 µM (MTT; 48 h).
c1ccc([Se][Au]=[c]2n(C3CCCCC3)ccn2C2CCCCC2)cc1 gave an IC50 of 1 µM (crystal violet).
With O=C(NCc1ccc(C(F)(F)F)cc1)c1cn(Cc2ccc(F)cc2)c2ccc(Oc3ccccc3)cc2c1=O the IC50 was 183 µM (MTT; 48 h).
C#CCn1c(C(=O)/C=C/c2ccc(F)cc2)nc2ccccc21 gave an IC50 of 2.48 µM (LDH; 48 h).
